For one test, the system named is Plasmodium falciparum. Briefly: Antimalarial activity against Plasmodium falciparum. It counts as functional, organism-based. Summed up:
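Chloroquine-sensitive Nigerian strain of P. falciparum; inhibition of in vitro growth; IC50 taken as the mean of at least two independent experiments, each run in duplicate.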

In test [1] the test system is Plasmodium vinckei. Briefly: Antimalarial activity against Plasmodium vinckei 279BY infected in Swiss mice (Mus musculus) dosed perorally for 4 consecutive days. Type of test: functional. The conditions noted are these: ip, in the assay text read “dosed intraperitoneally” for “dosed perorally”. A digest of the protocol:
(§1)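 Female Swiss mice infected with P. vinckei petteri 279BY on day 0. Dosing once daily on days 1–4 post infection, ip or po as given in each line, n = 3 per dose. Parasitemia measured on day 5 and expressed as decrease relative to untreated control. ED50 derived from the dose series.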

Test [2] relates to Plasmodium vinckei. Briefly: Antimalarial activity against Plasmodium vinckei 279BY infected in Swiss mice (Mus musculus) assessed as reduction in parasitemia at 5 mg/kg, intraperitoneally. It counts as functional. Also noted: scale not given: the % may be the effect or the level left. The settings on record: route intraperitoneal. Summed up:
as §1

In test [3] the test system is Plasmodium vinckei. Briefly: Antimalarial activity against Plasmodium vinckei 279BY infected in Swiss mice (Mus musculus) assessed as reduction in parasitemia at 180 mg/kg, po. It counts as functional. On the set-up: scale not given: the % may be the effect or the level left. Summed up:
as §1

As for `COc1ccc(C(=N)NCCCCCCCCCCCCNC(=N)c2ccc(OC)c(OC)c2)cc1OC.Cl.Cl`, the IC50 in the test with Plasmodium falciparum came out at 6.7 nM. Besides, the 50% effective dose (ED50) in the test on Plasmodium vinckei [1] was more than 5 mg/kg. The Activity in the test with Plasmodium vinckei [2] came to 40%.
Consider `COc1cccc(C(=N)NCCCCCCCCCCCCNC(=N)c2cccc(OC)c2)c1.Cl.Cl`, for which, in the test with Plasmodium falciparum, the half-maximal inhibitory concentration (IC50) worked out at 6.6 nM. In the test with Plasmodium vinckei [1], this compound gave an ED50 of 5 mg/kg. The Activity in the test with Plasmodium vinckei [3] worked out at 42%.
The corresponding values for `COc1cc(OC)cc(C(=N)NCCCCCCCCCCCCNC(=N)c2cc(OC)cc(OC)c2)c1.Cl.Cl` are 39 nM, 5 mg/kg and 20%.
In turn, `Cl.Cl.N=C(NCCCCCCCCCCCCNC(=N)c1ccc(N)cc1)c1ccc(N)cc1` had a half-maximal inhibitory concentration (IC50) in the test with Plasmodium falciparum of 14 nM. In the test on Plasmodium vinckei [1], this compound showed a median effective dose (ED50) of 2.2 mg/kg. Further, in the test with Plasmodium vinckei [3], the Activity is listed as 58%.
In the test with Plasmodium falciparum, `Cc1ccc(C(=N)NCCCCCCCCCCCCNC(=N)c2ccc(C)cc2)cc1.Cl.Cl` gave an IC50 of 10 nM. Besides, the 50% effective dose (ED50) in the test on Plasmodium vinckei [1] stood at 3.1 mg/kg.
Compound `CC(=N)NCCCCCCCCCCCCNC(C)=N.Cl.Cl` gave a median effective dose (ED50) in the test on Plasmodium vinckei [1] of 3.1 mg/kg.
For `CCC(=N)NCCCCCCCCCCCCNC(=N)CC.Cl.Cl`, inhibition with Plasmodium falciparum was half-maximal at 18 nM (IC50). In the test on Plasmodium vinckei [1], this compound registered an ED50 of more than 10 mg/kg.
The corresponding values for `CC(C)C(=N)NCCCCCCCCCCCCNC(=N)C(C)C.Cl.Cl` are 10.2 nM and 7 mg/kg.
Turning to `Cl.Cl.N=C(NCCCCCCCCCCCCNC(=N)C1CC1)C1CC1`, inhibition in the test on Plasmodium falciparum was half-maximal at 16 nM (IC50). The compound also registered a median effective dose (ED50) in the test on Plasmodium vinckei [1] of 5 mg/kg.
The corresponding values for `Cl.Cl.NC(=O)NCCCCCCCCCCCCNC(N)=O` are 9.15 nM and 8.5 mg/kg.
As to `N=C(NCCCCCCCCCCCCNC(=N)c1ccco1)c1ccco1`, half-maximal inhibition in the test with Plasmodium falciparum (IC50) was put at 715 nM.
Still for that read-out and setting: the figure for `N=C(NCCCCCCCCCCCCNC(=N)c1ccc(C(F)(F)F)cc1)c1ccc(C(F)(F)F)cc1` is 455 nM; for `N=C(NCCCCCCCCCCCCNC(=N)c1ccc([N+](=O)[O-])cc1)c1ccc([N+](=O)[O-])cc1` it is 520 nM.
`COc1ccc(C(=N)NCCCCCCCCCCCCNC(=N)c2ccc(OC)cc2)cc1.Cl.Cl` came in with an IC50 in the test with Plasmodium falciparum of 26.5 nM. This compound also displayed an ED50 with Plasmodium vinckei [1] of more than 20 mg/kg.
`COc1ccccc1C(=N)NCCCCCCCCCCCCNC(=N)c1ccccc1OC.Cl.Cl` gave an IC50 in the test with Plasmodium falciparum of 24.5 nM. Also, the 50% effective dose (ED50) in the test on Plasmodium vinckei [1] came out at 12 mg/kg.
The corresponding values for `Cl.Cl.N=C(NCCCCCCCCCCCCNC(=N)c1ccc2c(c1)OCO2)c1ccc2c(c1)OCO2` are 55.5 nM and 12 mg/kg.
Taken in the same sequence, the figures for `Cl.Cl.N=C(NCCCCCCCCCCCCNC(=N)c1ccccc1)c1ccccc1` were 13.5 nM and more than 10 mg/kg.

As a reminder, the IC50 is the concentration at which inhibition is half-maximal. What is called ED50 is the dose that gives a 50% effect, or the effect in half of the subjects.

For the origin of these results see ChEMBL document CHEMBL1255542, “Reverse-benzamidine antimalarial agents: design, synthesis, and biological evaluation” (Bioorg Med Chem Lett, 2010).
